Reference: ChEMBL document CHEMBL4152247, “Discovery of novel 2,4-diarylaminopyrimidine derivatives as potent and selective epidermal growth factor receptor (EGFR) inhibitors against L858R/T790M resistance mutation” (Eur J Med Chem, 2018)
Activity calls are given as the source filed them. No cut-off for these calls is given here.

Experiments:
[1] = molecular target: T1, Epidermal growth factor receptor (Homo sapiens, UniProt P00533); assay: Inhibition of recombinant human GST-tagged wild type EGFR expressed in baculovirus expression system using poly (Glu, Tyr) 4:1 as substrate after 1 hr by ELISA
T1 sequence (P00533 whole entry): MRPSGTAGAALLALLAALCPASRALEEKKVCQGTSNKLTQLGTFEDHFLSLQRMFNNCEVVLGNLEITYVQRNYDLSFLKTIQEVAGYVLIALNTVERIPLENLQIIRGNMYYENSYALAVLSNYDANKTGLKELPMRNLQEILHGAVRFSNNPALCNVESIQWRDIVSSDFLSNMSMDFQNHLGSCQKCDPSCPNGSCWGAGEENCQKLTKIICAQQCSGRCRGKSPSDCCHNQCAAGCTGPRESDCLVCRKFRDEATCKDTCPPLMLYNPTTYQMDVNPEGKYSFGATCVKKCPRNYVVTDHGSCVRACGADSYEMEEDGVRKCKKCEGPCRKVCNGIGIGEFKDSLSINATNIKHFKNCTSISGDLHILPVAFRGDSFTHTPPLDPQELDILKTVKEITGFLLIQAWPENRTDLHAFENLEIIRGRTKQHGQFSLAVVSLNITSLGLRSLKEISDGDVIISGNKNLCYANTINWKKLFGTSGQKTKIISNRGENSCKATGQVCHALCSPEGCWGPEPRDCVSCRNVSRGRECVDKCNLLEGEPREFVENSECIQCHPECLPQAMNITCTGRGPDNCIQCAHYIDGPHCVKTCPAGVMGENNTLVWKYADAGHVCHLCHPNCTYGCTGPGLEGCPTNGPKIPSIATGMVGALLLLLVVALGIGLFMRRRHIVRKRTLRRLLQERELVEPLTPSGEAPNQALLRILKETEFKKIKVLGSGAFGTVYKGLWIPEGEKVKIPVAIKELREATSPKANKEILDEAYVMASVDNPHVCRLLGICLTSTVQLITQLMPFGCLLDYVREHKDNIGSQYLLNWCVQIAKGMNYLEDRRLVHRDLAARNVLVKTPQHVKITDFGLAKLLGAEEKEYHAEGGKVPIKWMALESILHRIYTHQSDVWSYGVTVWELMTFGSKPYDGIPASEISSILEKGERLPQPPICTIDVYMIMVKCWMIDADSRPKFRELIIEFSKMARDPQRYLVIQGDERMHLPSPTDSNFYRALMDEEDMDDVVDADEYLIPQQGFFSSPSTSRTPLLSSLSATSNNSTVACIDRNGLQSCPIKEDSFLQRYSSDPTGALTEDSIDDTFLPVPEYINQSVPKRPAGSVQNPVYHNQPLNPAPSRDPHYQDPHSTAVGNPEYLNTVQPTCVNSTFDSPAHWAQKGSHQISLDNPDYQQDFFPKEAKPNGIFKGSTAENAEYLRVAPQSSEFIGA

[2] = molecular target: Epidermal growth factor receptor (Homo sapiens, UniProt P00533, L858R/T790M); assay: Inhibition of recombinant human GST-tagged EGFR T790M/L858R double mutant expressed in baculovirus expression system using poly (Glu, Tyr) 4:1 as substrate after 1 hr by ELISA
Chain of Epidermal growth factor receptor (Homo sapiens, UniProt P00533, L858R/T790M) (P00533 25-1210 T790M/L858R limits assumed): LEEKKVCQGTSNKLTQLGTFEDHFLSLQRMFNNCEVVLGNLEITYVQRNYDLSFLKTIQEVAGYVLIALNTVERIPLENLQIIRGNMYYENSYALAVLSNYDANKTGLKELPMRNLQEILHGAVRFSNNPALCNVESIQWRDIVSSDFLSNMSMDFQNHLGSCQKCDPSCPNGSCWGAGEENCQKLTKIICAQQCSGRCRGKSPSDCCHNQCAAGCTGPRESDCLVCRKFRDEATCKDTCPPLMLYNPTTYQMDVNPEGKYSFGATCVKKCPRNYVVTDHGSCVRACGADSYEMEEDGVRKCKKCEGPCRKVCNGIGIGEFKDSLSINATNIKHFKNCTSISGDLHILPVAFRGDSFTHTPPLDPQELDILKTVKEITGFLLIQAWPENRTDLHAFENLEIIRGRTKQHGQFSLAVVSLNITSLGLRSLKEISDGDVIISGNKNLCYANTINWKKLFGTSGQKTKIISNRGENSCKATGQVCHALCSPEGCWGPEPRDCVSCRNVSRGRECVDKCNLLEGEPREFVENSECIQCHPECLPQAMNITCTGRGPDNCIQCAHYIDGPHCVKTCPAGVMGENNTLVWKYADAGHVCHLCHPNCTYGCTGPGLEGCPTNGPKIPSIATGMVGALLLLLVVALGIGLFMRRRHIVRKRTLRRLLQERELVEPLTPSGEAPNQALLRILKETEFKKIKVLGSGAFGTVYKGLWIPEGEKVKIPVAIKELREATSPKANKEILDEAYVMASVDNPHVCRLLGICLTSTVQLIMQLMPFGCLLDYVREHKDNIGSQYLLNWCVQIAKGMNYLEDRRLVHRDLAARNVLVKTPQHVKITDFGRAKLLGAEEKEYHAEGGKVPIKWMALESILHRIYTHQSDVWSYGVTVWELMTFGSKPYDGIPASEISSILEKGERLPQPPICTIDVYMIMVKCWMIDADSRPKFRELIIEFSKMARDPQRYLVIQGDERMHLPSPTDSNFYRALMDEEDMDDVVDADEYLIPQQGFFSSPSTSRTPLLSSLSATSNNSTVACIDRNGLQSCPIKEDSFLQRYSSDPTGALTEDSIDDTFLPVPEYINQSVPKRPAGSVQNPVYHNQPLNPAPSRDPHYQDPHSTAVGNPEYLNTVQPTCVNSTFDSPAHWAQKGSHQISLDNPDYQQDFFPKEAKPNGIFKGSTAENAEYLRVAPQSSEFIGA

[3] = species on record: Homo sapiens; assay: Selectivity index, ratio of IC50 for wild type EGFR expressing human A431 cells to IC50 for EGFR T790M/L858R double mutant expressing human NCI-H1975 cells
[4] = species on record: Homo sapiens; assay: Selectivity ratio of IC50 for recombinant human GST-tagged wild type EGFR to IC50 for recombinant human GST-tagged EGFR T790M/L858R double mutant
[5] = test system: NCI-H1975; assay: Antiproliferative activity against EGFR T790M/L858R double mutant expressing human NCI-H1975 cells after 72 hrs by SRB assay; assay type: functional, cell-based; conditions: NCI-H1975, 72 h
In short: (§1)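 SRB assay: cells seeded at 5×10^3 per well for 24 h, then exposed to serial dilutions for 72 h. DMSO stocks were 10.0 mg/ml. Cells were fixed with 10% TCA at 4 °C for 1 h and stained 15 min with 4 mg/mL SRB in 1% acetic acid. Absorbance was read at 515 nm. Inhibition was taken as [1-(A515 treated/A515 control)]×100%. IC50 was obtained by the logit method, averaging at least three independent experiments.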

[6] = test system: A-431; assay: Antiproliferative activity against wild type EGFR expressing human A431 cells after 72 hrs by SRB assay; assay type: cell-based; conditions: A-431, 72 h; in short: as §1
[7] = test system: Mus musculus; assay: In vivo inhibition of wild type EGFR phosphorylation in tumor of BALB/c athymic nude mouse xenografted with human A431 cells at 10 mg/kg, po bid for 21 days; conditions: 504 h
[8] = test system: Epidermal growth factor receptor (Homo sapiens), P00533 [L858R,T790M]; assay: Inhibition of EGF-induced EGFR T790M/L858R double mutant phosphorylation in human NCI-H1975 cells preincubated for 2 hrs followed by EGF induction and measured after 10 mins by Western blot analysis; assay type: cell-based
Chain of Epidermal growth factor receptor (Homo sapiens), P00533 [L858R,T790M] (P00533 whole entry T790M/L858R, looked up): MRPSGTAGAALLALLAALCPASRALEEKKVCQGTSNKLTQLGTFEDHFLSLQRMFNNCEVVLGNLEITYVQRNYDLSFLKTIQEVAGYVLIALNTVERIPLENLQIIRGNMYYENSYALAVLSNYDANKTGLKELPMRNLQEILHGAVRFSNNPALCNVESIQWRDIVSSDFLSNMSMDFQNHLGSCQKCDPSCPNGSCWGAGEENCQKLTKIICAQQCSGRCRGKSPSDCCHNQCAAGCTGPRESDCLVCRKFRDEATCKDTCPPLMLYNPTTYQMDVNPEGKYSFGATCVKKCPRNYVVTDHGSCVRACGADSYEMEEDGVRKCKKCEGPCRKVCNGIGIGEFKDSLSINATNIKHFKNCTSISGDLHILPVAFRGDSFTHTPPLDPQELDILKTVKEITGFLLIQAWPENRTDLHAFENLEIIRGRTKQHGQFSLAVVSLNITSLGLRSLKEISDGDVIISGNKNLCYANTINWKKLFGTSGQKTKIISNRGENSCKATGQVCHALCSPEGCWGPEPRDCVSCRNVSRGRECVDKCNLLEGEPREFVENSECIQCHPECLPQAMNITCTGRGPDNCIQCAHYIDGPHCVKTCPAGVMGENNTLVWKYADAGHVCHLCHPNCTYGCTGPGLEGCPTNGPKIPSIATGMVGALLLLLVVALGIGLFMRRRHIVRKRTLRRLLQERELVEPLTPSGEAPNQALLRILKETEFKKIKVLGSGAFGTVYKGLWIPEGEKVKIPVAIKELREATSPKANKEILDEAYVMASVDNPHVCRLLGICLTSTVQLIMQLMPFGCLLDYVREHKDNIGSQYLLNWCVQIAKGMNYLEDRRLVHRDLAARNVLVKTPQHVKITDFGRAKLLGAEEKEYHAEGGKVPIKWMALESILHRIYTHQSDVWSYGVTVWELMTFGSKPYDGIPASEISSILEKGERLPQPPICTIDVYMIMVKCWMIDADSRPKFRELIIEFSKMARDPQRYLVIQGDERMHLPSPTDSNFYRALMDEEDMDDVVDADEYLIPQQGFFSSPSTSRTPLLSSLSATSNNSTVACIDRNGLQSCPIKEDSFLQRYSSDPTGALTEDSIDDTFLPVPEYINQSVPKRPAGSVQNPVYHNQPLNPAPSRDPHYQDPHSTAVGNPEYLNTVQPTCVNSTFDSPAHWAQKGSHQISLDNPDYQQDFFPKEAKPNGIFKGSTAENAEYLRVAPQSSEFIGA
In short: (§2)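 Cells were treated with or without compound for 2 h, then stimulated with 50 ng/ml EGF for 10 min. They were lysed in SDS lysis buffer for Western blot. Blots were probed for p-EGFR, EGFR, p-ERK, ERK, p-AKT and AKT, with tubulin as reference.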

[9] = molecular target: T1, Epidermal growth factor receptor; assay: Inhibition of EGF-induced wild type EGFR phosphorylation in human A431 cells at 0.1 to 1000 nM preincubated for 2 hrs followed by EGF induction and measured after 10 mins by Western blot analysis; assay type: cell-based; conditions: 1 µM; in short: as §2
[10] = test system: Mus musculus; assay: In vivo inhibition of wild type EGFR phosphorylation in tumor of BALB/c athymic nude mouse xenografted with human A431 cells assessed as decrease in Akt phosphorylation at 10 mg/kg, po bid for 21 days; conditions: 504 h
[11] = test system: Epidermal growth factor receptor (Homo sapiens), P00533 [L858R,T790M]; assay: Inhibition of EGF-induced EGFR T790M/L858R double mutant in human NCI-H1975 cells assessed as decrease in ERK phosphorylation preincubated for 2 hrs followed by EGF induction and measured after 10 mins by Western blot analysis; assay type: cell-based; in short: as §2
[12] = test system: A431 (Homo sapiens); assay: Antitumor activity against wild type EGFR expressing human A431 cells xenografted in BALB/c athymic nude mouse assessed as tumor growth inhibition at 20 mg/kg, po bid for 21 days relative to vehicle-treated control; conditions: in vivo, 504 h
[13] = test system: Epidermal growth factor receptor (Homo sapiens), P00533 [L858R,T790M]; assay: Inhibition of EGF-induced EGFR T790M/L858R double mutant in human NCI-H1975 cells assessed as decrease in AKT phosphorylation preincubated for 2 hrs followed by EGF induction and measured after 10 mins by Western blot analysis; assay type: cell-based; in short: as §2
[14] = test system: Mus musculus; assay: In vivo inhibition of EGFR T790M/L858R double mutant phosphorylation in tumor of BALB/c athymic nude mouse xenografted with human NCI-H1975 cells assessed as decrease in Akt phosphorylation at 10 mg/kg, po bid for 21 days; assay type: functional, organism-based
In short: (§3)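 Western blot of NCI-H1975 xenograft tumors from mice given 10 mg/kg orally twice daily. Phospho-EGFR and phospho-Akt were quantified against the vehicle control group. Significance was set at p < 0.05.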

[15] = test system: Mus musculus; assay: Toxicity in BALB/c athymic nude mouse xenografted with wild type EGFR expressing human A431 cells assessed as body weight loss at 10 to 20 mg/kg, po bid for 21 days; conditions: in vivo, 504 h
[16] = test system: Mus musculus; assay: Toxicity in BALB/c athymic nude mouse xenografted with EGFR T790M/L858R double mutant expressing human NCI-H1975 cells assessed as body weight loss at 10 to 20 mg/kg, po bid for 21 days; assay type: organism-based; conditions: in vivo, 504 h
[17] = test system: Mus musculus; assay: In vivo inhibition of EGFR T790M/L858R double mutant phosphorylation in tumor of BALB/c athymic nude mouse xenografted with human NCI-H1975 cells at 10 mg/kg, po bid for 21 days; assay type: functional, organism-based; in short: as §3
[18] = test system: NCI-H1975; assay: Antitumor activity against EGFR T790M/L858R double mutant expressing human NCI-H1975 cells xenografted in po dosed BALB/c athymic nude mouse assessed as tumor growth inhibition administered as bid for 21 days; assay type: functional, organism-based
[19] = test system: NCI-H1975; assay: Antitumor activity against EGFR T790M/L858R double mutant expressing human NCI-H1975 cells xenografted in BALB/c athymic nude mouse assessed as tumor growth inhibition at 10 mg/kg, po bid for 21 days; assay type: functional, organism-based
In short: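 5×10^6 NCI-H1975 cells injected subcutaneously into the right flank of athymic mice. At tumour volume 100-300 mm³, mice were randomised (n = 6 per group) to vehicle or drug. Drug given orally twice daily. Tumour size and body weight were measured on set days, with volume = length×width²/2. Results are group means with SEM.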

Structure (SMILES)	IC50 [1]	IC50 [2]	Ratio IC50 [3]	Ratio IC50 [4]	IC50 [5]	IC50 [6]	also measured
C=CC(=O)Nc1cc(Nc2nccc(Nc3ccccc3-c3ccn(C)n3)n2)c(OC)cc1N1CCOCC1	> 1 µM	> 1 µM					
C=CC(=O)Nc1cc(Nc2nccc(Nc3ccccc3-c3ncn(C)n3)n2)c(OC)cc1N(C)CCN(C)C	0.66 µM	0.0077 µM	20	86	0.074 µM	1.5 µM	
C=CC(=O)Nc1cc(Nc2nccc(Nc3ccccc3-c3ccn(C)n3)n2)c(OC)cc1N(C)CCN(C)C	0.35 µM	0.0041 µM	124	85	0.059 µM	7.37 µM	inhibition (INH) [7]: Not Active; inhibition [8]: Dose-dependent effect; inhibition (INH) [9]: Not Active; inhibition (INH) [10]: Not Active; inhibition [11]: Dose-dependent effect; TGI [12]: < 20%; inhibition [13]: Dose-dependent effect; inhibition [14]: Active; Activity [15]: Non-Toxic; Activity [16]: Non-Toxic; inhibition [17]: Active; TGI [18]: Dose-dependent effect
C=CC(=O)Nc1cc(Nc2nccc(Nc3ccccc3-c3ccn(C)n3)n2)c(OC)cc1N1CCN(C)CC1	> 1 µM	> 1 µM					
C=CC(=O)Nc1cc(Nc2nccc(Nc3ccccc3-n3nccn3)n2)c(OC)cc1N1CCC(N(C)C)CC1	> 1 µM	0.202 µM	39		0.07 µM	2.76 µM	
C=CC(=O)Nc1cc(Nc2nccc(Nc3ccccc3-n3cccn3)n2)c(OC)cc1N1CCOCC1	> 1 µM	> 1 µM					
C=CC(=O)Nc1cc(Nc2nccc(Nc3ccccc3-c3ccn(C)n3)n2)c(OC)cc1N1CCC(N(C)C)CC1	> 1 µM	0.0385 µM					
C=CC(=O)Nc1cc(Nc2nccc(Nc3ccccc3-n3nccn3)n2)c(OC)cc1N1CCOCC1	> 1 µM	0.838 µM					
C=CC(=O)Nc1cc(Nc2nccc(-c3cn(C)c4ccccc34)n2)c(OC)cc1N(C)CCN(C)C [OSIMERTINIB]					[…]	[…]	TGI [19]: Active
C=CC(=O)Nc1cc(Nc2nccc(Nc3ccccc3-n3cccn3)n2)c(OC)cc1N1CCN(C)CC1	> 1 µM	0.143 µM					
C=CC(=O)Nc1cc(Nc2nccc(Nc3ccccc3-n3nccn3)n2)c(OC)cc1N(C)CCN(C)C	0.281 µM	0.0331 µM		8			
C=CC(=O)Nc1cc(Nc2nccc(Nc3ccccc3-n3nccn3)n2)c(OC)cc1N1CCN(C)CC1	> 1 µM	0.175 µM					
C=CC(=O)Nc1cc(Nc2nccc(Nc3ccccc3-c3ccn(C)n3)n2)c(OC)cc1OCCN(C)C	0.317 µM	0.0164 µM	18	19	0.085 µM	1.58 µM	
C=CC(=O)Nc1cc(Nc2nccc(Nc3ccccc3-n3cccn3)n2)c(OC)cc1N(C)CCN(C)C	0.648 µM	0.0041 µM	148	158	0.068 µM	10.1 µM	
